Molecules are shown by their SMILES. The source made the active and inactive calls.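 Rule for the calls, unless noted: active = potentiation averaged over duplicate wells exceeding buffer-only control mean by more than 3 SD; inactive = the rest.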

Potassium voltage-gated channel subfamily KQT member 1 (Homo sapiens), sequence (P51787 whole entry, looked up): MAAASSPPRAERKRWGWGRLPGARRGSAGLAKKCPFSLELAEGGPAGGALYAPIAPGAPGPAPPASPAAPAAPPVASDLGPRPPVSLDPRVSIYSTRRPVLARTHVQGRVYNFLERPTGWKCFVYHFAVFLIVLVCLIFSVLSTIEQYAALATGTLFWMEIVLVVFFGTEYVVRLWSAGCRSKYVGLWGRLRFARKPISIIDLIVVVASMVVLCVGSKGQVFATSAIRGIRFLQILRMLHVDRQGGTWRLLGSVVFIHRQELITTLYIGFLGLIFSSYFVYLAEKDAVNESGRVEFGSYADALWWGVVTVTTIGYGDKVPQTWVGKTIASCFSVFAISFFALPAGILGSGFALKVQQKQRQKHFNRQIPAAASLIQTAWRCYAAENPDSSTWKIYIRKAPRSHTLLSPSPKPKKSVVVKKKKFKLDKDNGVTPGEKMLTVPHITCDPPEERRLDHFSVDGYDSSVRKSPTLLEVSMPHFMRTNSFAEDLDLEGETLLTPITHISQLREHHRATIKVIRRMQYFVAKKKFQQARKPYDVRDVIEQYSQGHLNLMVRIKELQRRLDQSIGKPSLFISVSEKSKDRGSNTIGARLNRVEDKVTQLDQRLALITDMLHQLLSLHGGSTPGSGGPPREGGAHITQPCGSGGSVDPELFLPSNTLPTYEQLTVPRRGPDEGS

Tested on in the first experiment: not listed separately
The experiment in a line: nonspecific flux increase, KCNQ1-free cells – parental CHO cells, counter-screen for KCNQ1 potentiator project (AID 493006;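 active = duplicate-averaged activation above buffer control mean plus 5 SD of those controls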;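 for activation: fluorescence ratio of max minus min over baseline after K+ and Tl+ depolarization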). As to conditions: parental CHO-K1 cells, FluxOR thallium flux, at 10 µM; stronger effect = higher value. In short, it runs like this:
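Material: untransfected host CHO-K1 cells with FluxOR thallium dye. Timing: overnight 37 °C plating, 90 min RT dye, 20 min compound. Detection: kinetic FluxOR fluorescence, 10 s baseline, 110 s after stimulus. Read-out basis: max-minus-min fluorescence over baseline, percent of buffer-to-R-L3 span. Replicates: duplicate wells per compound, percent values averaged.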
`COc1ccc(NC(=O)C(=O)NNC(=O)C(C)Oc2ccc(Cl)cc2Cl)cc1` (stereo not drawn): the activation is 481% (active).
In the case of `O=C(Nc1nc2c(F)cc(F)cc2s1)C1COc2ccccc2O1` (stereo not drawn), the activation was 142% (active).
The same measure, in the same setting: for `FC(F)Sc1nc2ccccc2[nH]1` the value was 154% (active).
In the case of `CCn1c(CSc2nc3ccccc3n2C)nc2ccccc21`, the result was inactive.
Take `Nc1c(-c2ccccc2)cnc2c(-c3ccccc3)cnn12`: the result was inactive.
`S=c1nc(-c2ccc(Br)cc2)oc2c1CCCC2`: the outcome was inactive.
For the compound `S=c1nc(C2CC2)[nH]c2ccccc12`, the activation is 414% (active).
Turning to `FC(F)(F)c1cnc2c(c1)[nH]c(=S)n2-c1ccc(Cl)cc1`, the activation is 142% (active).
Take `CCOC(=O)c1[nH]c(C=O)c(C(=O)OCC)c1C`: the result was inactive.
On to `COC(=O)c1ccc(CNC(=O)c2ccc(COc3ccccc3)cc2)cc1`, for which the outcome was inactive.
As for `COc1ccc(C(=O)NC(=S)N2CCC(C)CC2)cc1Br`, the activation was 185% (active).
With `C=CCn1c(N)c(C(=O)Nc2ccc(C)cc2)sc1=S`, the outcome was inactive.
For `O=C(CCc1ccccc1)Nc1nccs1`, the result was inactive.
Consider `Cc1[nH]n(-c2cccc3ccccc23)c(=O)c1/C=N/c1sc2c(c1C#N)CCC2`, for which the activation was 204% (active).
In the case of `COc1cc(C(=O)NC(=S)N(CCc2ccccc2)CCc2ccccc2)cc(OC)c1OC`, the activation was 198% (active).
Turning to `Cc1ccc(-c2nc(N)s[n+]2-c2ccccc2)cc1`, the activation is 187% (active).
For `Cc1ccc2nc(NC(=O)c3ccc(Br)o3)sc2c1`, the outcome was inactive.
`CN(C)C(=S)NC(=O)c1cccc(Cl)c1`: the result was inactive.
For the compound `CCCOc1ccccc1Cn1c(=O)oc2ccc(C)cc21`, the result was inactive.
Consider `CC(=O)c1c(N2CCOCC2)[nH]c(-c2ccccc2)nc1=S`, for which the activation was 202% (active).
Take `CC(=O)N1N=C(N)SC12CCCC2`: the result was inactive.
As to `CN(C)/C=N/S(=O)(=O)c1cccn1-c1ncc(C(F)(F)F)cc1Cl`, the result was inactive.
Regarding `COC(=O)c1ccc(C(=O)NC(=S)Nc2nc3c(s2)CCCC3)cc1`, the activation is 210% (active).
Still for that read-out and setting: then `COc1ccc(NC(=O)C(=O)NNC(=O)c2ccc(Cl)cc2Cl)cc1`, with 412% (active); and `CCc1cc2c(=O)n(CCC(C)C)c(=S)[nH]c2s1`, with 516% (active).
Regarding `COc1cccc(C2=NOC(C(=O)NCc3ccccc3)C2)c1` (stereo not drawn), the outcome was inactive.
With `O=C(NC(=S)Nc1ccccc1)c1cccs1`, the activation was 137% (active).
For `COc1cc(C2NC(=O)NC(O)(C(F)(F)F)C2C(C)=O)cc(OC)c1OC` (stereo not drawn), the outcome was inactive.
Take `CCOC(=S)NC(=O)c1sc2ccccc2c1Cl`: the activation is 398% (active).
On to `COc1ccc2c(CCNC(=O)CN3C(=O)c4ccccc4C3=O)c[nH]c2c1`, for which the outcome was inactive.
Turning to `O=C(COC(=O)C1CCC(=O)N1)Nc1ccc(Oc2ccccc2)cc1` (stereo not drawn), the result was inactive.
Take `Cc1ccc(C2=NOC(=O)/C2=C\C=C\c2ccccc2)cc1`: the outcome was inactive.
In the case of `N#C/C(=C/c1cn(-c2ccccc2)nc1-c1cccc(S(=O)(=O)N2CCOCC2)c1)C(=O)NCc1ccco1`, the outcome was inactive.
For the compound `CSC(=S)N/N=C(\C)c1ccc(Br)cc1`, the activation is 309% (active).
Same read-out and setting: then `COc1ccc(-c2oc3ccccc3c(=O)c2OC(C)=O)cc1`, with 144% (active).
Still for that read-out and setting: then `Cc1ccc(S(=O)(=O)NN2C(=O)/C(=C/c3cccc(F)c3)SC2=S)cc1`, with 176% (active).
Turning to `S=c1[nH]nc(-c2cccs2)n1/N=C/c1c(Cl)cccc1Cl`, the outcome was inactive.
Take `CCc1nnc(SCC(=O)Nc2nnc(C)s2)n1CC1CCCO1` (stereo not drawn): the activation is 278% (active).
`CC(=O)O[C@H]1CSC[C@H]1NC(=O)c1ccccc1`: the result was inactive.

A further experiment concerns the target Potassium voltage-gated channel subfamily KQT member 1 (Homo sapiens) (UniProt P51787). The experiment in a line: enhancement of KCNQ1 channel thallium flux – FluxOR thallium flux, CHO cells, duplicates, confirmation (AID 493007).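 For outcome: cells depolarized by a potassium plus thallium sulfate stimulus after compound.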 Conditions: KCNQ1 cell line, FluxOR thallium flux fluorescence, at 10 µM; stronger effect = higher value, % of reference activator effect, buffer zero. In short, it runs like this:
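Test system – KCNQ1-expressing CHO cell line · Incubation – FluxOR dye loading 90 min, compound exposure 20 min, room temperature · Detection – FluxOR Tl+ flux fluorescence, 10 s baseline plus 110 s recording · Controls – buffer-only wells as 0% and R-L3 activator as 100%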
As for `COc1ccc(NC(=O)C(=O)NNC(=O)C(C)Oc2ccc(Cl)cc2Cl)cc1` (stereo not drawn), the potentiation was 177% (active).
On to `O=C(Nc1nc2c(F)cc(F)cc2s1)C1COc2ccccc2O1` (stereo not drawn), for which the potentiation was 68.5% (active).
`FC(F)Sc1nc2ccccc2[nH]1`: the outcome was inactive.
Consider `CCn1c(CSc2nc3ccccc3n2C)nc2ccccc21`, for which the outcome was inactive.
On to `Nc1c(-c2ccccc2)cnc2c(-c3ccccc3)cnn12`, for which the result was inactive.
Turning to `S=c1nc(-c2ccc(Br)cc2)oc2c1CCCC2`, the potentiation was 37% (active).
Same read-out and setting: for `S=c1nc(C2CC2)[nH]c2ccccc12` the value was 83.5% (active); for `FC(F)(F)c1cnc2c(c1)[nH]c(=S)n2-c1ccc(Cl)cc1`, 27% (active).
For `CCOC(=O)c1[nH]c(C=O)c(C(=O)OCC)c1C`, the outcome was inactive.
Turning to `COC(=O)c1ccc(CNC(=O)c2ccc(COc3ccccc3)cc2)cc1`, the outcome was inactive.
With `COc1ccc(C(=O)NC(=S)N2CCC(C)CC2)cc1Br`, the potentiation was 90% (active).
As to `C=CCn1c(N)c(C(=O)Nc2ccc(C)cc2)sc1=S`, the result was inactive.
With `O=C(CCc1ccccc1)Nc1nccs1`, the result was inactive.
Consider `Cc1[nH]n(-c2cccc3ccccc23)c(=O)c1/C=N/c1sc2c(c1C#N)CCC2`, for which the potentiation was 122% (active).
The same measure, in the same setting: then `COc1cc(C(=O)NC(=S)N(CCc2ccccc2)CCc2ccccc2)cc(OC)c1OC`, with 104% (active); and `Cc1ccc(-c2nc(N)s[n+]2-c2ccccc2)cc1`, with 157% (active).
In the case of `Cc1ccc2nc(NC(=O)c3ccc(Br)o3)sc2c1`, the result was inactive.
Turning to `CN(C)C(=S)NC(=O)c1cccc(Cl)c1`, the potentiation is 19% (active).
Take `CCCOc1ccccc1Cn1c(=O)oc2ccc(C)cc21`: the result was inactive.
For `CC(=O)c1c(N2CCOCC2)[nH]c(-c2ccccc2)nc1=S`, the potentiation is 66.5% (active).
Regarding `CC(=O)N1N=C(N)SC12CCCC2`, the outcome was inactive.
As to `CN(C)/C=N/S(=O)(=O)c1cccn1-c1ncc(C(F)(F)F)cc1Cl`, the outcome was inactive.
Take `COC(=O)c1ccc(C(=O)NC(=S)Nc2nc3c(s2)CCCC3)cc1`: the potentiation was 169% (active).
`COc1ccc(NC(=O)C(=O)NNC(=O)c2ccc(Cl)cc2Cl)cc1`: the potentiation was 200% (active).
As for `CCc1cc2c(=O)n(CCC(C)C)c(=S)[nH]c2s1`, the potentiation was 228% (active).
For the compound `COc1cccc(C2=NOC(C(=O)NCc3ccccc3)C2)c1` (stereo not drawn), the result was inactive.
For `O=C(NC(=S)Nc1ccccc1)c1cccs1`, the outcome was inactive.
For `COc1cc(C2NC(=O)NC(O)(C(F)(F)F)C2C(C)=O)cc(OC)c1OC` (stereo not drawn), the outcome was inactive.
`CCOC(=S)NC(=O)c1sc2ccccc2c1Cl`: the potentiation was 122% (active).
As for `COc1ccc2c(CCNC(=O)CN3C(=O)c4ccccc4C3=O)c[nH]c2c1`, the outcome was inactive.
`O=C(COC(=O)C1CCC(=O)N1)Nc1ccc(Oc2ccccc2)cc1` (stereo not drawn): the outcome was inactive.
As to `Cc1ccc(C2=NOC(=O)/C2=C\C=C\c2ccccc2)cc1`, the result was inactive.
`N#C/C(=C/c1cn(-c2ccccc2)nc1-c1cccc(S(=O)(=O)N2CCOCC2)c1)C(=O)NCc1ccco1`: the result was inactive.
For `CSC(=S)N/N=C(\C)c1ccc(Br)cc1`, the potentiation is 132% (active).
`COc1ccc(-c2oc3ccccc3c(=O)c2OC(C)=O)cc1`: the result was inactive.
In the case of `Cc1ccc(S(=O)(=O)NN2C(=O)/C(=C/c3cccc(F)c3)SC2=S)cc1`, the potentiation is 20.5% (active).
In the case of `S=c1[nH]nc(-c2cccs2)n1/N=C/c1c(Cl)cccc1Cl`, the potentiation was 30% (active).
In the case of `CCc1nnc(SCC(=O)Nc2nnc(C)s2)n1CC1CCCO1` (stereo not drawn), the potentiation was 86.5% (active).
Consider `CC(=O)O[C@H]1CSC[C@H]1NC(=O)c1ccccc1`, for which the outcome was inactive.

Source of the values: PubChem BioAssay.
